Test results taken from ChEMBL document CHEMBL1138525 (J Med Chem, 2009).

Key:
[1] = target: T1, P2Y purinoceptor 2 (Homo sapiens, UniProt P41231); assay: Agonist activity at N-terminal HA epitope-tagged wild type 4 human P2Y2 receptor expressed in human 1321N1 cells assessed as increase in intracellular calcium level relative to carbachol; format: functional, cell-based
How it was run: (§1)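 Retrovirally transduced stable 1321N1 astrocytoma lines (wild-type lines of differing expression, or mutants) in suspension, loaded with Oregon Green BAPTA-1/AM for 1 h at room temperature. Cells were plated at 150000 per well in Krebs-HEPES pH 7.4 and held 20 min at 28 °C in the dark. Agonist was then injected, with fluorescence read at ex 485/em 520 nm for 60 × 0.4 s.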

[2] = system: P2Y purinoceptor 2 (Homo sapiens), P41231 [Y198A]; assay: Agonist activity at N-terminal HA epitope-tagged human P2Y2 receptor Y198A mutant expressed in human 1321N1 cells assessed as increase in intracellular calcium level relative to carbachol; format: functional, cell-based; how it was run: as §1
Sequence of P2Y purinoceptor 2 (Homo sapiens), P41231 [Y198A] (P41231 whole entry Y198A): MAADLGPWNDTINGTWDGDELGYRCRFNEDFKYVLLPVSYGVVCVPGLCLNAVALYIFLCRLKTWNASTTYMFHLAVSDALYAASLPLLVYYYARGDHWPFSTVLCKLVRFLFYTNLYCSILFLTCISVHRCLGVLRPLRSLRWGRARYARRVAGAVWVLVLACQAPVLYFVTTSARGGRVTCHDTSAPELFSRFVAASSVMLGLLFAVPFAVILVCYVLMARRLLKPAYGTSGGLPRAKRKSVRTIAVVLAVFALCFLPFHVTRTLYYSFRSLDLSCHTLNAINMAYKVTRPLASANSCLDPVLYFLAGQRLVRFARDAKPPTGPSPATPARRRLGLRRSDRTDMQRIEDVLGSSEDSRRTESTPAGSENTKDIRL

[3] = system: P2Y purinoceptor 2 (Homo sapiens), P41231 [UNDEFINED MUTATION]; assay: Ratio of EC50 for N-terminal HA epitope-tagged human P2Y2 receptor Y118A mutant to EC50 for wild type 3 human P2Y2 receptor
Sequence of P2Y purinoceptor 2 (Homo sapiens), P41231 [UNDEFINED MUTATION] (P41231 whole entry, looked up, stated change not applied): as the sequence (P41231 whole entry Y198A) above, with A198Y counted along it

[4] = target: T2, P2Y purinoceptor 2 (Homo sapiens, UniProt P41231, R177A/R180A); assay: Agonist activity at N-terminal HA epitope-tagged human P2Y2 receptor R177A_R180A double mutant expressed in human 1321N1 cells assessed as increase in intracellular calcium level; format: functional, cell-based
T2 sequence (P41231 whole entry R177A/R180A): as the sequence (P41231 whole entry Y198A) above, with R177A, R180A, A198Y counted along it
How it was run: (§2)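 1321N1 astrocytoma cells stably expressing mutant receptor (retroviral transfection, G418 selection), loaded with Oregon Green BAPTA-1/AM in Krebs-HEPES pH 7.4 for 1 h at room temperature. Plated at 150000 cells/well and held 20 min at 28 °C in the dark. Efficacy relative to 100 µM carbachol.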

[5] = target: T1, P2Y purinoceptor 2; assay: Agonist activity at N-terminal HA epitope-tagged wild type 4 human P2Y2 receptor expressed in human 1321N1 cells assessed as increase in intracellular calcium level; format: functional, cell-based
How it was run: (§3)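 Retrovirally transduced stable 1321N1 astrocytoma lines (wild-type lines of differing expression, or mutants) in suspension, loaded with Oregon Green BAPTA-1/AM for 1 h at room temperature. Cells were plated at 150000 per well in Krebs-HEPES pH 7.4 and held 20 min at 28 °C in the dark.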

[6] = target: P2Y purinoceptor 2 (Homo sapiens, UniProt P41231, R180A); assay: Agonist activity at N-terminal HA epitope-tagged human P2Y2 receptor R180A mutant expressed in human 1321N1 cells assessed as increase in intracellular calcium level; format: functional, cell-based; how it was run: as §2
Sequence of P2Y purinoceptor 2 (Homo sapiens, UniProt P41231, R180A) (P41231 whole entry R180A): as the sequence (P41231 whole entry Y198A) above, with R180A, A198Y counted along it

[7] = system: P2Y purinoceptor 2 (Homo sapiens), P41231 [UNDEFINED MUTATION]; assay: Ratio of EC50 for N-terminal HA epitope-tagged human P2Y2 receptor Y114A mutant to EC50 for wild type 3 human P2Y2 receptor
How it was run: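 HA-tagged receptors (wild type or mutant) were stably expressed in 1321N1 astrocytoma cells via retrovirus. Cells were loaded with Oregon Green BAPTA-1/AM in Krebs-HEPES pH 7.4, then kept 20 min at 28 °C before agonist injection. Fluorescence was read at 520 nm (excitation 485 nm). […] Each mutant was compared with the wild-type line of similar expression.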

[8] = target: P2Y purinoceptor 2 (Homo sapiens, UniProt P41231, R177A); assay: Agonist activity at N-terminal HA epitope-tagged human P2Y2 receptor R177A mutant expressed in human 1321N1 cells assessed as increase in intracellular calcium level; format: functional, cell-based; how it was run: as §2
Sequence of P2Y purinoceptor 2 (Homo sapiens, UniProt P41231, R177A) (P41231 whole entry R177A): as the sequence (P41231 whole entry Y198A) above, with R177A, A198Y counted along it

[9] = target: P2Y purinoceptor 2 (Homo sapiens, UniProt P41231, R272A); assay: Agonist activity at N-terminal HA epitope-tagged human P2Y2 receptor R272A mutant expressed in human 1321N1 cells assessed as increase in intracellular calcium level; format: functional, cell-based; how it was run: as §2
Sequence of P2Y purinoceptor 2 (Homo sapiens, UniProt P41231, R272A) (P41231 whole entry R272A): as the sequence (P41231 whole entry Y198A) above, with A198Y, R272A counted along it

[10] = system: P2Y purinoceptor 2 (Homo sapiens), P41231 [R194H]; assay: Agonist activity at N-terminal HA epitope-tagged human P2Y2 receptor R194H mutant expressed in human 1321N1 cells assessed as increase in intracellular calcium level relative to carbachol; format: functional, cell-based; how it was run: as §1
Sequence of P2Y purinoceptor 2 (Homo sapiens), P41231 [R194H] (P41231 whole entry R194H): as the sequence (P41231 whole entry Y198A) above, with R194H, A198Y counted along it

[11] = system: P2Y purinoceptor 2 (Homo sapiens), P41231 [R177A]; assay: Agonist activity at N-terminal HA epitope-tagged human P2Y2 receptor R177A mutant expressed in human 1321N1 cells assessed as increase in intracellular calcium level relative to carbachol; format: functional, cell-based; how it was run: as §1
Sequence of P2Y purinoceptor 2 (Homo sapiens), P41231 [R177A] (P41231 whole entry R177A): as the sequence (P41231 whole entry Y198A) above, with R177A, A198Y counted along it

[12] = target: T1, P2Y purinoceptor 2; assay: Agonist activity at N-terminal HA epitope-tagged wild type 3 human P2Y2 receptor expressed in human 1321N1 cells assessed as increase in intracellular calcium level relative to carbachol; format: functional, cell-based; how it was run: as §1
[13] = target: T3, P2Y purinoceptor 2 (Homo sapiens, UniProt P41231, Y114A); assay: Agonist activity at N-terminal HA epitope-tagged human P2Y2 receptor Y114A mutant expressed in human 1321N1 cells assessed as increase in intracellular calcium level; format: functional, cell-based; how it was run: as §2
T3 sequence (P41231 whole entry Y114A): as the sequence (P41231 whole entry Y198A) above, with Y114A, A198Y counted along it

[14] = system: P2Y purinoceptor 2 (Homo sapiens), P41231 [UNDEFINED MUTATION]; assay: Ratio of EC50 for N-terminal HA epitope-tagged human P2Y2 receptor R177A_R180A double mutant to EC50 for wild type 4 human P2Y2 receptor
[15] = target: T4, P2Y purinoceptor 2 (Homo sapiens, UniProt P41231, C278S); assay: Agonist activity at N-terminal HA epitope-tagged human P2Y2 receptor C278S mutant expressed in human 1321N1 cells assessed as increase in intracellular calcium level; format: functional, cell-based; how it was run: as §2
T4 sequence (P41231 whole entry C278S): as the sequence (P41231 whole entry Y198A) above, with A198Y, C278S counted along it

[16] = system: P2Y purinoceptor 2 (Homo sapiens), P41231 [R180A]; assay: Agonist activity at N-terminal HA epitope-tagged human P2Y2 receptor R180A mutant expressed in human 1321N1 cells assessed as increase in intracellular calcium level relative to carbachol; format: functional, cell-based; how it was run: as §1
Sequence of P2Y purinoceptor 2 (Homo sapiens), P41231 [R180A] (P41231 whole entry R180A): as the sequence (P41231 whole entry Y198A) above, with R180A, A198Y counted along it

[17] = system: P2Y purinoceptor 2 (Homo sapiens), P41231 [R272A]; assay: Agonist activity at N-terminal HA epitope-tagged human P2Y2 receptor R272A mutant expressed in human 1321N1 cells assessed as increase in intracellular calcium level relative to carbachol; format: functional, cell-based; how it was run: as §1
Sequence of P2Y purinoceptor 2 (Homo sapiens), P41231 [R272A] (P41231 whole entry R272A): as the sequence (P41231 whole entry Y198A) above, with A198Y, R272A counted along it

[18] = system: P2Y purinoceptor 2 (Homo sapiens), P41231 [C278S]; assay: Agonist activity at N-terminal HA epitope-tagged human P2Y2 receptor C278S mutant expressed in human 1321N1 cells assessed as increase in intracellular calcium level relative to carbachol; format: functional, cell-based; how it was run: as §1
Sequence of P2Y purinoceptor 2 (Homo sapiens), P41231 [C278S] (P41231 whole entry C278S): as the sequence (P41231 whole entry Y198A) above, with A198Y, C278S counted along it

[19] = target: T1, P2Y purinoceptor 2; assay: Agonist activity at N-terminal HA epitope-tagged wild type human P2Y2 receptor expressed in human 1321N1 cells assessed as increase in intracellular calcium level; format: functional, cell-based; how it was run: as §1
[20] = system: P2Y purinoceptor 2 (Homo sapiens), P41231 [S296A]; assay: Agonist activity at N-terminal HA epitope-tagged human P2Y2 receptor S296A mutant expressed in human 1321N1 cells assessed as increase in intracellular calcium level relative to carbachol; format: functional, cell-based; how it was run: as §1
Sequence of P2Y purinoceptor 2 (Homo sapiens), P41231 [S296A] (P41231 whole entry S296A): as the sequence (P41231 whole entry Y198A) above, with A198Y, S296A counted along it

[21] = target: T5, P2Y purinoceptor 2 (Homo sapiens, UniProt P41231, Y198A); assay: Agonist activity at N-terminal HA epitope-tagged human P2Y2 receptor Y198A mutant expressed in human 1321N1 cells assessed as increase in intracellular calcium level; format: functional, cell-based; how it was run: as §2
T5 sequence (P41231 whole entry Y198A): as the sequence (P41231 whole entry Y198A) above

[22] = target: T6, P2Y purinoceptor 2 (Homo sapiens, UniProt P41231, Y118A); assay: Agonist activity at N-terminal HA epitope-tagged human P2Y2 receptor Y118A mutant expressed in human 1321N1 cells assessed as increase in intracellular calcium level; format: functional, cell-based; how it was run: as §2
T6 sequence (P41231 whole entry Y118A): as the sequence (P41231 whole entry Y198A) above, with Y118A, A198Y counted along it

[23] = system: P2Y purinoceptor 2 (Homo sapiens), P41231 [R177A,R180A]; assay: Agonist activity at N-terminal HA epitope-tagged human P2Y2 receptor R177A_R180A double mutant expressed in human 1321N1 cells assessed as increase in intracellular calcium level relative to carbachol; format: functional, cell-based; how it was run: as §1
Sequence of P2Y purinoceptor 2 (Homo sapiens), P41231 [R177A,R180A] (P41231 whole entry R177A/R180A): as the sequence (P41231 whole entry Y198A) above, with R177A, R180A, A198Y counted along it

[24] = system: P2Y purinoceptor 2 (Homo sapiens), P41231 [Y118A]; assay: Agonist activity at N-terminal HA epitope-tagged human P2Y2 receptor Y118A mutant expressed in human 1321N1 cells assessed as increase in intracellular calcium level relative to carbachol; format: functional, cell-based; how it was run: as §1
Sequence of P2Y purinoceptor 2 (Homo sapiens), P41231 [Y118A] (P41231 whole entry Y118A): as the sequence (P41231 whole entry Y198A) above, with Y118A, A198Y counted along it

[25] = target: P2Y purinoceptor 2 (Homo sapiens, UniProt P41231, R194H); assay: Agonist activity at N-terminal HA epitope-tagged human P2Y2 receptor R194H mutant expressed in human 1321N1 cells assessed as increase in intracellular calcium level; format: functional, cell-based; how it was run: as §2
Sequence of P2Y purinoceptor 2 (Homo sapiens, UniProt P41231, R194H) (P41231 whole entry R194H): as the sequence (P41231 whole entry Y198A) above, with R194H, A198Y counted along it

[26] = system: P2Y purinoceptor 2 (Homo sapiens), P41231 [Y114A]; assay: Agonist activity at N-terminal HA epitope-tagged human P2Y2 receptor Y114A mutant expressed in human 1321N1 cells assessed as increase in intracellular calcium level relative to carbachol; format: functional, cell-based; how it was run: as §1
Sequence of P2Y purinoceptor 2 (Homo sapiens), P41231 [Y114A] (P41231 whole entry Y114A): as the sequence (P41231 whole entry Y198A) above, with Y114A, A198Y counted along it

[27] = target: P2Y purinoceptor 2 (Homo sapiens, UniProt P41231, S296A); assay: Agonist activity at N-terminal HA epitope-tagged human P2Y2 receptor S296A mutant expressed in human 1321N1 cells assessed as increase in intracellular calcium level; format: functional, cell-based; how it was run: as §3
Sequence of P2Y purinoceptor 2 (Homo sapiens, UniProt P41231, S296A) (P41231 whole entry S296A): as the sequence (P41231 whole entry Y198A) above, with A198Y, S296A counted along it

[28] = system: P2Y purinoceptor 2 (Homo sapiens), P41231 [UNDEFINED MUTATION]; assay: Ratio of EC50 for N-terminal HA epitope-tagged human P2Y2 receptor C278S mutant to EC50 for wild type 3 human P2Y2 receptor
[29] = target: T1, P2Y purinoceptor 2; assay: Agonist activity at N-terminal HA epitope-tagged wild type 3 human P2Y2 receptor expressed in human 1321N1 cells assessed as increase in intracellular calcium level; format: functional, cell-based; how it was run: as §3
[30] = system: P2Y purinoceptor 2 (Homo sapiens), P41231 [R180A]; assay: Antagonist activity at N-terminal HA epitope-tagged human P2Y2 receptor R180A mutant expressed in human 1321N1 cells assessed as inhibition of UTP-induced calcium mobilization; format: functional, cell-based; conditions: concentration not given here
[31] = target: T6, P2Y purinoceptor 2; assay: Antagonist activity at N-terminal HA epitope-tagged human P2Y2 receptor Y118A mutant expressed in human 1321N1 cells assessed as inhibition of UTP-induced calcium mobilization; format: functional, cell-based
How it was run: (§4)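 1321N1 cells expressing wild-type or mutant receptor were dye-loaded with Oregon Green BAPTA-1/AM in Krebs-HEPES pH 7.4. Antagonist was preincubated for 20 min at 28 °C in the dark. Cells were then stimulated with UTP at a concentration giving 80-90% of maximal response. Calcium fluorescence read at 520 nm (excitation 485 nm).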

[32] = system: P2Y purinoceptor 2 (Homo sapiens), P41231 [UNDEFINED MUTATION]; assay: Ratio of IC50 for N-terminal HA epitope-tagged human P2Y2 receptor C278S mutant to IC50 for wild type 3 human P2Y2 receptor
[33] = system: P2Y purinoceptor 2 (Homo sapiens), P41231 [R177A]; assay: Antagonist activity at N-terminal HA epitope-tagged human P2Y2 receptor R177A mutant expressed in human 1321N1 cells assessed as inhibition of UTP-induced calcium mobilization; format: functional, cell-based; conditions: concentration not given here
[34] = target: T5, P2Y purinoceptor 2; assay: Antagonist activity at N-terminal HA epitope-tagged human P2Y2 receptor Y198A mutant expressed in human 1321N1 cells assessed as inhibition of UTP-induced calcium mobilization; format: functional, cell-based; how it was run: as §4
[35] = target: T1, P2Y purinoceptor 2; assay: Antagonist activity at N-terminal HA epitope-tagged wild type 3 human P2Y2 receptor expressed in human 1321N1 cells assessed as inhibition of UTP-induced calcium mobilization; format: functional, cell-based; how it was run: as §4
[36] = target: T3, P2Y purinoceptor 2; assay: Antagonist activity at N-terminal HA epitope-tagged human P2Y2 receptor Y114A mutant expressed in human 1321N1 cells assessed as inhibition of UTP-induced calcium mobilization; format: functional, cell-based; how it was run: as §4
[37] = target: T4, P2Y purinoceptor 2; assay: Antagonist activity at N-terminal HA epitope-tagged human P2Y2 receptor C278S mutant expressed in human 1321N1 cells assessed as inhibition of UTP-induced calcium mobilization; format: functional, cell-based; how it was run: as §4
[38] = target: T2, P2Y purinoceptor 2; assay: Antagonist activity at N-terminal HA epitope-tagged human P2Y2 receptor R177A_R180A double mutant expressed in human 1321N1 cells assessed as inhibition of UTP-induced calcium mobilization; format: functional, cell-based; how it was run: as §4

T1 sequence (P41231 whole entry): as the sequence (P41231 whole entry Y198A) above, with A198Y counted along it

## Nc1ncnc2c1ncn2[C@@H]1O[C@H](COP(=O)(O)OP(=O)(O)OP(=O)(O)O)[C@@H](O)[C@H]1O [ADENOSINE TRIPHOSPHATE]
[1]
  Efficacy: 110%
[2]
  Efficacy: 126%
[3]
  Ratio EC50: 3
[4]
  EC50: 239 nM
[5]
  EC50: 63.1 nM
[6]
  EC50: 237 nM
[7]
  Ratio EC50: 2
[8]
  EC50: 183 nM
[9]
  EC50: 11.7 µM
[10]
  Efficacy: 130%
[11]
  Efficacy: 117%
[12]
  Efficacy: 92%
[13]
  EC50: 30.1 nM
[14]
  Ratio EC50: 4
[15]
  EC50: 1000 nM
[16]
  Efficacy: 115%
[17]
  Efficacy: 87%
[18]
  Efficacy: 97%
[19]
  Activity: Dose-dependent effect
[20]
  Efficacy: 5%
[21]
  EC50: 120 nM
[22]
  EC50: 299 nM
[23]
  Efficacy: 104%
[24]
  Efficacy: 41%
[25]
  EC50: 111 nM
[26]
  Efficacy: 87%
[27]
  EC50: > 300 µM
[28]
  Ratio EC50: 10
[29]
  EC50: 95.8 nM

## Nc1c(S(=O)(=O)O)cc(Nc2ccc(Nc3nc(Cl)nc(Nc4cccc(S(=O)(=O)O)c4)n3)c(S(=O)(=O)O)c2)c2c1C(=O)c1ccccc1C2=O [RB 2]
[30]
  inhibition: 55%
[31]
  IC50: 1570 nM
[32]
  Ratio IC50: 0.6
[33]
  inhibition: 55%
[34]
  IC50: 9.3 µM
[35]
  IC50: 1620 nM
[36]
  IC50: > 100 µM
[37]
  IC50: 1050 nM
[38]
  IC50: 18.6 µM
